Experimental data: ChEMBL document CHEMBL1629417, “Benzophenones and biflavonoids from Rheedia edulis” (J Nat Prod, 2010)

What was measured:
[1] = test system: Radical scavenging activity; assay: Antioxidant activity assessed as DPPH radical scavenging activity; format: functional
Method in brief: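 Follows a previously described method. Trolox and gallic acid serve as reference antioxidants. Scavenging is expressed as percent inhibition of DPPH relative to DMSO-treated controls, and IC50 values are derived from it.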

[2] = Antioxidant activity assessed as ABTS radical scavenging activity; format: functional
Method in brief: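 Based on the Re et al. ABTS radical cation decolorization method, with modifications. Trolox and gallic acid serve as reference antioxidants. Percent inhibition of ABTS is calculated as in the DPPH assay, relative to DMSO-treated controls, and IC50 values are derived from it.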

IC50 [1] [µM] | IC50 [2] [µM] | SMILES
766 | 287 | CC(C)=CC[C@H]1C[C@]2(CC=C(C)C)C(=O)[C@@](CC=C(C)C)(C(=O)C(C(=O)c3ccccc3)=C2O)C1(C)C [6-EPI-CLUSIANONE]
70.8 | 48.4 | Cc1c(C)c2c(c(C)c1O)CCC(C)(C(=O)O)O2 (stereo unspecified) [TROLOX]

SMILES | IC50 [1] [µM] | IC50 [2] [µM]
O=C(O)c1cc(O)c(O)c(O)c1 [GALLIC ACID] | 33.9 | 19.8
